CHT inh – inhibitors of human choline transporter CHT. AID 488975, 2010. CHT-expressing cells, membrane potential dye, choline response; stronger effect = lower value. B-score at 10 µM. hit rate 0.86% among 310,000;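 active = B-score over 3 SD under the library average, and starting fluorescence ratio not unusually high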;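 also: choline stimulus applied at its EC90 after an EC20 pre-addition; B-score computed on integrated fluorescence ratio after choline addition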
Rad51 HR inh – human RAD51 strand exchange inhibitors, primary screen, biochemical, fluorescence. DNA repair protein RAD51 homolog 1 (Homo sapiens), Q06609. hRad51 DNA strand exchange, fluorescence dequenching. inhibition, % at 10 µM. hit rate 0.085% among 200,000. AID 1385, 2008;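 active = inhibition above 40% at the single screening dose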;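 also: 0% = DMSO control wells and 100% = blanks with heterologous ssDNA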
Target sequence (Q06609 whole entry, looked up): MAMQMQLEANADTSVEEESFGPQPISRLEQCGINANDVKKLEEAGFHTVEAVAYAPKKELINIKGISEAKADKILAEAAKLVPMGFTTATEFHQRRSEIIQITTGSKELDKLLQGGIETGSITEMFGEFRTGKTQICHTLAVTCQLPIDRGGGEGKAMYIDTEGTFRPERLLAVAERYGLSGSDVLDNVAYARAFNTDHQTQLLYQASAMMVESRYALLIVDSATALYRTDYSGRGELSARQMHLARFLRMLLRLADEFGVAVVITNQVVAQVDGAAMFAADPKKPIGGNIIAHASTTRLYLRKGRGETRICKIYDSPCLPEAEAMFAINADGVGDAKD
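Test system – preformed human Rad51 ssDNA filaments · Reagent – Donor/quencher-labelled 47-bp dsDNA substrate · Incubation – 37 °C 15-min filament assembly, 30-min compound preincubation, 15-min exchange · Signal – FRET fluorescence dequenching, excitation 485 nm, emission 520 nm · Read-out – percent inhibition from fluorescence, normalised to plate control and blank means · Benchmarks – plate control and blank wells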
KCC2 mod – KCC2 cotransporter modulators, thallium flux, primary screen, cell-based, HEK293 KCC2, FluoZin-2 fluorescence, MLSMR. KCC2 cells, thallium flux FluoZin-2 fluorescence. B-score of Tl+ flux slope (higher = more flux/activation; lower = inhibition) at 10 µM. Solute carrier family 12 member 5 (Homo sapiens), Q9H2X9. hit rate 2.2% among 190,000;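 active = thallium flux slope and its plate-corrected score both differing from the plate sample mean at a set confidence after two filtering rounds, in either direction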;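 also: slope of fluorescence scaled to starting intensity during 10 to 20 s after thallium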
CHT PAM – CHT positive allosteric modulators, primary screen, cell-based, membrane potential dye, choline EC20. B-score at 10 µM. AID 488977, 2010. CHT-expressing cells; stronger effect = higher value; LV-AA mutant CHT in HEK293 cells. hit rate 0.49% among 310,000. High affinity choline transporter 1 (Homo sapiens), Q9GZV3;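 active = initial fluorescence not abnormally high and integrated response B-score, plate-corrected, over 3 SD above library mean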
KCC2 secondary – KCC2 modulators in sodium-free buffer, confirmation, cell-based, HEK293 KCC2, thallium flux, secondary assay | shares compounds with KCC2 mod | FluoZin2 fluorescence; stronger effect = higher value | normalised thallium flux (F/F0 slope) at 10 µM | hit rate 15% among 3,700 | AID 1713, 2009;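 active = thallium flux slope above the same plate's solvent-only control mean plus 3 SD; inconclusive = the two replicate wells disagree; inactive = no significant difference from solvent-only control wells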
KCC2 bumet counter – thallium flux persisting under bumetanide in KCC2 cells, confirmation, counter-screen for KCC2 modulator project, cell-based, HEK293 KCC2, FluoZin2, secondary assay 3; shares compounds with KCC2 mod; HEK293-KCC2 + bumetanide/ouabain; stronger effect = higher value; normalized thallium flux at 10 µM; hit rate 49% among 3,700;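 active = thallium entry rate above the same plate's blocked-transporter control wells by more than 3 SD; inconclusive = the two repeat wells disagree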;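 also: raw slope of fluorescence over initial fluorescence between 10 and 20 s after thallium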
KCC2 sec2 – KCC2 modulators without ouabain present, confirmation, cell-based, HEK293 KCC2, thallium flux, FluoZin2, secondary assay 2; shares compounds with KCC2 mod; thallium flux FluoZin2 fluorescence; actives lie on both sides; F/F0 rise rate, 10–20 s post-thallium; normalized thallium flux at 10 µM; hit rate 23% among 3,700; AID 1715, 2009;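 active = thallium flux slope more than 3 SD above or below the plate's solvent-only control mean, mostly below; inconclusive = the two repeat wells disagreed; inactive = no significant shift from solvent-only controls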;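 also: raw slope with 0.1% DMSO as baseline and bumetanide as block control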
HEK counter1 – thallium flux modulation in parental HEK cells, confirmation, counter-screen for KCC2 modulator project, cell-based, counterscreen 1; shares compounds with KCC2 mod; HEK293 parental cells, thallium flux FluoZin2, ouabain; baseline-ratio fluorescence slope, 10–20 s after thallium; thallium flux rate (normalised fluorescence) at 10 µM; hit rate 46% among 3,700;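 active = thallium flux rate significantly above the same plate's solvent-only control wells, beyond their mean plus 3 SD; inconclusive = the two replicate wells gave conflicting results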
KCC2 retest ouab – KCC2 inhibitors and activators, ouabain retest, confirmation, HEK-KCC2 cells; raw Tl+ flux slope (below DMSO = inhibition, above = activation) at 10 µM; shares compounds with KCC2 mod; hit rate 48% among 3,700; HEK293-KCC2, thallium flux FluoZin2 fluorescence; bidirectional: low = inhibitor, high = activator; AID 1717, 2009;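 active = thallium flux slope beyond 3 SD from same-plate DMSO control mean in most replicates, usually higher, sometimes lower; inconclusive = repeat tests gave conflicting results; inactive = no significant difference from controls in most replicates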;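 also: slope of initial-normalized fluorescence between seconds 10 and 20 after thallium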
HEK counter2 – native HEK Tl+ uptake effects, second counter-screen – HEK cells, counterscreen 2, counter-screen for KCC2 modulator project, confirmation; shares compounds with KCC2 mod; HEK293 parental, thallium flux FluoZin-2 fluorescence slope; thallium flux slope at 10 µM; hit rate 33% among 3,700; AID 1718, 2009;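 active = thallium flux slope above the same plate's solvent-control mean plus 3 SD in both duplicate wells; inconclusive = duplicate wells that disagreed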;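 also: run without ouabain in cells lacking the KCC2 cotransporter; slope of fluorescence scaled to its starting value between 10 and 20 s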
Active calls of the source: *. Only some compounds are listed: those with a hit (about 2.6% of all), similar ones and a draw of the others.

How did Cc1nc(N2CCN(Cc3ccccc3)CC2)c(C#N)c2c1COC(C)(C)C2 do in these assays?
CHT inh: inactive; Rad51 HR inh: -1; KCC2 mod: -3.4*; CHT PAM: inactive; KCC2 secondary: 0.0056; KCC2 bumet counter: 0.003; KCC2 sec2: 0.021*; HEK counter1: inconclusive; KCC2 retest ouab: 0.011*; HEK counter2: 0.0093

What do the screens show for `COCCNS(=O)(=O)c1ccc(-c2ccc(Cl)cc2)cc1`?
CHT inh: inactive; KCC2 mod: -2.8*; CHT PAM: inactive; KCC2 secondary: 0.0072; KCC2 bumet counter: 0.0053; KCC2 sec2: 0.026*; HEK counter1: 0.008; KCC2 retest ouab: inconclusive; HEK counter2: 0.012

Results for Cc1ccc(C)c(Nc2cc(C)nc3ccccc23)c1 ?
CHT inh: inactive; CHT PAM: inactive

How did CCCCc1ccc(-n2c(Cc3cccs3)n[nH]c2=S)cc1 do in these assays?
CHT inh: inactive; Rad51 HR inh: 12; KCC2 mod: 58*; CHT PAM: inactive; KCC2 secondary: 0.006; KCC2 bumet counter: 0.097*; KCC2 sec2: 0.063*; HEK counter1: 0.08*; KCC2 retest ouab: 0.053*; HEK counter2: 0.067*

Results for O=C(N/N=C/c1ccncc1)c1cc([N+](=O)[O-])cc([N+](=O)[O-])c1 ?
CHT inh: inactive; Rad51 HR inh: 1; KCC2 mod: 1.3; CHT PAM: inactive

Results for Cc1ccc(S(=O)(=O)NC(=O)Nc2cc(C)ccc2F)cc1 ?
CHT inh: inactive; Rad51 HR inh: -5; KCC2 mod: -11*; CHT PAM: inactive; KCC2 secondary: 0.016; KCC2 bumet counter: inconclusive; KCC2 sec2: 0.029; HEK counter1: inconclusive; KCC2 retest ouab: 0.017; HEK counter2: 0.011

How did CCN(CC)CCNC(=O)CCN1N=C(c2ccccc2)CCC1=O do in these assays?
CHT inh: inactive; CHT PAM: inactive

What do the screens show for `COc1ccc2c(-c3ccccc3)cc(SC(C)C(N)=O)nc2c1` (stereo not drawn)?
CHT inh: inactive; Rad51 HR inh: 8; KCC2 mod: 5.5*; CHT PAM: inactive; KCC2 secondary: 0.0098; KCC2 bumet counter: 0.008*; KCC2 sec2: 0.034; HEK counter1: 0.014*; KCC2 retest ouab: 0.023; HEK counter2: inconclusive

What do the screens show for `S=c1[nH]nc(-c2ccccc2)c2ccccc12`?
CHT inh: inactive; Rad51 HR inh: -8; CHT PAM: inactive

Results for O=C1OCCC1Sc1nc2ccccc2c(=O)n1Cc1ccc(F)cc1 (stereo not drawn) ?
CHT inh: inactive; KCC2 mod: 39*; CHT PAM: inactive; KCC2 secondary: 0.025*; KCC2 bumet counter: 0.14*; KCC2 sec2: inconclusive; HEK counter1: 0.062*; KCC2 retest ouab: 0.097*; HEK counter2: 0.033*
